Source: ChEMBL document CHEMBL1151952, “Biologically active cannabinoids from high-potency Cannabis sativa” (J Nat Prod, 2009)

What was measured:
[1] = test system: Mycobacterium intracellulare; assay: Antibacterial activity against Mycobacterium intracellular ATCC 23068 after 68 to 72 hrs by alamar blue assay; type: functional, organism-based
[2] = test system: Escherichia coli; assay: Antibacterial activity against Escherichia coli ATCC 35218 after 18 to 24 hrs by alamar blue assay; type: functional, organism-based
[3] = test system: Candida albicans; assay: Antifungal activity against Candida albicans ATCC 90028 after 18 to 24 hrs by alamar blue assay; type: functional, organism-based
[4] = test system: Vero; assay: Cytotoxicity against african green monkey Vero cells up to 10 ug/mL by neutral red method; type: cell-based; settings: chlorocebus sabaeus
[5] = test system: Leishmania donovani; assay: Antileishmanial activity against Leishmania donovani; type: functional, organism-based
Procedure, shortened: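 Leishmania donovani assay; IC50 and IC90 are the test concentrations that kill 50% and 90% of cells, relative to solvent controls.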

[6] = test system: Staphylococcus aureus; assay: Antibacterial activity against methicillin-resistant Staphylococcus aureus ATCC 33591 after 18 to 24 hrs by alamar blue assay; type: functional, organism-based
[7] = test system: Plasmodium falciparum; assay: Antiplasmodial activity against Plasmodium falciparum D6; type: functional, organism-based
[8] = test system: Staphylococcus aureus; assay: Antibacterial activity against Staphylococcus aureus ATCC 29213 by alamar blue assay; type: functional, organism-based
[9] = test system: Plasmodium falciparum; assay: Antiplasmodial activity against Plasmodium falciparum W2; type: functional, organism-based
[10] = test system: Pichia kudriavzevii; assay: Antifungal activity against Candida krusei ATCC 6258 by alamar blue assay; type: functional, organism-based
[11] = Mycobacterium intracellulare, ATCC 23068, read-out: IC50
[12] = Candida albicans, ATCC 90028, read-out: IC50
[13] = Plasmodium falciparum, D6, read-out: IC50
[14] = Plasmodium falciparum, W2, read-out: IC50
[15] = Staphylococcus aureus, ATCC 29213, read-out: IC50

| Compound | IC50 [2] | Activity [4] | IC50 [1] | IC50 [5] | IC90 [5] | IC50 [6] | IC50 [3] | IC50 [10] | IC50 [8, 15] | also measured |
| --- | --- | --- | --- | --- | --- | --- | --- | --- | --- | --- |
| CCCCCc1cc(O)c2c(c1)OC(C)(C)c1cc(O)c(C)cc1-2 | Not Active | Non-toxic |  |  |  |  |  |  |  | IC50 [1, 11]: 30.6 µM; IC50 [3, 12]: 4.6 µM |
| CCCCCc1cc(O)c(C/C=C(\C)CCC=C(C)C)c(OC(C)=O)c1O | Not Active | Non-toxic | Not Active | 10.7 µM | 18.7 µM | 53.4 µM | Not Active |  |  | IC50 [7, 13]: 7.2 µM; IC50 [8]: Not Active; IC50 [9, 14]: 6.7 µM |
| CCCCCc1c(C/C=C(\C)CCC=C(C)C)c(O)cc(O)c1OC(C)=O | Not Active | Non-toxic | Not Active | 42.7 µM | 85.4 µM | 6.7 µM | Not Active | 53.4 µM | 12.2 µM | IC50 [7]: Not Active; IC50 [9]: Not Active |
| CCCCCc1cc(O)c2c(c1OC(C)=O)OC(C)(CCC=C(C)C)C=C2 (racemic) |  | Non-toxic |  | 40.3 µM | 91.3 µM |  |  |  |  | IC50 [7, 13]: 7.2 µM; IC50 [9, 14]: 4 µM |
| C=C(C)C(O)CCC1(C)C=Cc2c(O)cc(CCCCC)cc2O1 (racemic) | Not Active | Non-toxic | Not Active |  | 96.8 µM | 24.4 µM |  | 60.5 µM | 29.6 µM | IC50 [7]: Not Active; IC50 [3, 12]: 60.5 µM; IC50 [9]: Not Active |
| CCCCCc1cc2c(c(O)c1C(=O)O)-c1cc(C)c(O)cc1C(C)(C)O2 [8-HYDROXYCANNABINOLIC ACID A] |  | Non-toxic | Not Active |  |  |  | Not Active | 54 µM | 3.5 µM | IC50 ([2]; Escherichia coli, ATCC 35218, read-out: IC50): 54 µM |
| C[C@@H]1[C@H](O)[C@@H](C)/C=C/C=C/C=C/C=C/C=C/C=C/C=C/[C@H](O[C@@H]2O[C@H](C)[C@@H](O)[C@H](N)[C@@H]2O)C[C@@H]2O[C@](O)(C[C@@H](O)C[C@@H](O)[C@H](O)CC[C@@H](O)C[C@@H](O)CC(=O)O[C@H]1C)C[C@H](O)[C@H]2C(=O)O [AMPHOTERICIN B] |  |  |  |  |  |  |  | 0.7 µM |  |  |
| O=C(O)c1cn(C2CC2)c2cc(N3CCNCC3)c(F)cc2c1=O [CIPROFLOXACIN] |  |  |  |  |  |  |  |  |  | IC50 [1, 11]: 1.5 µM |
| N=C(N)c1ccc(OCCCCCOc2ccc(C(=N)N)cc2)cc1 [PENTAMIDINE] |  |  |  | 3.8 µM | 19.1 µM |  |  |  |  |  |
